Measurements: paper PMC7814958 (Nuclear medicine and biology, 2020)
Where “and” joins values, the source holds several entries; their conditions need not be identical. Identical values can stand only once.

Legend:
[1] = system: ASCT-2 expressing wild-type HEK-293 cells; assay: Inhibition of [3H]glutamine uptake in wild-type HEK-293 cell line; assay type: cell-based; conditions: 50 μM glutamine; 5 min, 37 °C; n=3
Method in brief: (§1)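 Wild-type or CRISPR-Cas9 SLC1A5-knockout HEK-293 cells grown in DMEM (10% FCS, 1% L-glutamine), seeded at 175,000 cells/mL on poly-D-lysine-coated wells the day before. Washed in HEPES+ (pH 7.4), then given 50 μM [3H]-L-glutamine/glutamine ± test compound. Stopped with ice-cold PBS+BSA, washed, lysed in 0.1 M NaOH, scintillation-counted, BCA protein-normalized. Knockout checked by flow cytometry.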

[2] = system: SLC1A5 knock-out HEK-293 cell line; assay: Inhibition of [3H]glutamine uptake in ASCT-2 knock-out HEK-293 cell line; assay type: cell-based; conditions: 50 μM glutamine; 5 min, 37 °C; n=3
Method in brief: as §1

ASCT-2 transporter [3] = target: T1, ASCT-2 transporter (Homo sapiens, UniProt Q15758); assay: [3H]glutamine uptake concentration dependency; assay type: cell-based; conditions: for affinity towards the ASCT-2 transporter (in words): human PC-3 cell line
T1 sequence (Q15758 1-541): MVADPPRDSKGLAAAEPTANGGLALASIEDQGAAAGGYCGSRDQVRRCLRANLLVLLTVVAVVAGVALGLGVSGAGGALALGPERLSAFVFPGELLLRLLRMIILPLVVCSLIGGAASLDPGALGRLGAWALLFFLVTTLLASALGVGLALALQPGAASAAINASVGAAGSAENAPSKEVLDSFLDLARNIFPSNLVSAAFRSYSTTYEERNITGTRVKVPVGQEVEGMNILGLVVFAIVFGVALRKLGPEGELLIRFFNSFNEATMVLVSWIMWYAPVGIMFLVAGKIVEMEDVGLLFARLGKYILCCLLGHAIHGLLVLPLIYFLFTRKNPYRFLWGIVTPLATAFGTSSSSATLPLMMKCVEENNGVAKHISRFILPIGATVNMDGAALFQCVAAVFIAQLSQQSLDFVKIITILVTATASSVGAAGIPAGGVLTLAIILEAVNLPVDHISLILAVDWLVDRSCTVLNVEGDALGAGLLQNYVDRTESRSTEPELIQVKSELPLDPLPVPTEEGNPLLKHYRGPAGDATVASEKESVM
Method in brief: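 Human PC-3 cells kept in RPMI with 10% FCS, 1% L-glutamine and pen/strep, plated the prior day at 175,000 cells/mL. Washed twice in HEPES+ (pH 7.4), then 5 min at 37 °C with [3H]-L-glutamine (111 kBq/mL) over a 10–1200 μM glutamine stock series, ± unlabelled test compound. Ice-cold PBS+BSA stop, NaOH lysis, scintillation counting, BCA normalisation. Non-linear Michaelis-Menten fits; Ki from Km and Km,app at inhibitor concentration.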

ASCT-2 = target: T2, ASCT-2 (Homo sapiens, UniProt Q15758); assay: Inhibition of [3H]-L-glutamine uptake in PC-3 cells; assay type: cell-based; conditions: 5 min, 37 °C, n=3
T2 sequence (Q15758 1-541): T1 sequence (Q15758 1-541)
Method in brief: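 PC-3 cells grown in RPMI with 10% FCS, 1% L-glutamine and pen/strep at 37 °C, 5% CO2, seeded at 175,000 cells/mL the day before. Washed twice in HEPES+ buffer (pH 7.4, 100 mM NaCl, 1 g/L BSA), then given [3H]-L-glutamine (111 kBq/mL) with unlabelled glutamine ± test compound. Stopped on ice with cold PBS+BSA, NaOH-lysed, scintillation-counted, BCA protein-corrected.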

ASCT-2 transporter [4] = target: T3, ASCT-2 transporter (Rattus norvegicus, UniProt D3ZJ25); assay: [3H]glutamine uptake concentration dependency; assay type: cell-based; conditions: for affinity towards the ASCT-2 transporter (in words): rat F98 cell line
T3 sequence (D3ZJ25 1-555): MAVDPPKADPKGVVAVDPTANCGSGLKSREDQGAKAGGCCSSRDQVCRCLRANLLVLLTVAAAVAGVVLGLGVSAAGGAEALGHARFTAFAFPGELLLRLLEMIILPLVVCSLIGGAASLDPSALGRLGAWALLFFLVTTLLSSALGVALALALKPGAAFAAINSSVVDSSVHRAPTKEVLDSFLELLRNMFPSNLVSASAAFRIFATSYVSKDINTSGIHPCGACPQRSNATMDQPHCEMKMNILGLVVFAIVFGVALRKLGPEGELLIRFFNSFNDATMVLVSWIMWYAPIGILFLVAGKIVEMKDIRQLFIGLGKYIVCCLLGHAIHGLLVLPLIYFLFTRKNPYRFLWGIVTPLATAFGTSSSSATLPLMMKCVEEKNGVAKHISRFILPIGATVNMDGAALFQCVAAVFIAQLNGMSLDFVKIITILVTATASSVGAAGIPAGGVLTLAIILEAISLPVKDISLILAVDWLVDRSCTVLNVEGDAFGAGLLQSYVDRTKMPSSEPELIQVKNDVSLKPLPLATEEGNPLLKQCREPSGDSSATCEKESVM
Method in brief: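 Rat F98 cells grown in DMEM with 10% FCS, 1% L-glutamine and pen/strep, seeded the day before at 125,000 cells/mL. After two HEPES+ washes (pH 7.4), cells took up [3H]-L-glutamine (111 kBq/mL) for 5 min at 37 °C. Glutamine stocks spanned 10–1200 μM, ± non-radioactive test compound. Stopped on ice, NaOH lysis, scintillation counting, BCA protein correction. Ki from Michaelis-Menten Km versus Km,app.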

LogD7.4 determination = assay type: physicochemical; conditions: n=3
Method in brief: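 1 MBq radiolabelled test compound added to PBS/n-octanol (1:1, V:V), vortexed and spun 10 min at 1100 g. Aliquots of each layer counted in a NaI(Tl) scintillation counter. LogD7.4 taken as log of octanol/PBS count ratio; n=3.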

PC-3 xenograft = assay: Dynamic microPET in PC-3 xenograft model; assay type: in vivo, mice
Method in brief: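 Male Swiss nu/nu mice (n=5) received 5 × 10^6 PC-3 cells with Matrigel in the right flank at 8 weeks and the left flank a week later; scanned seven weeks post-inoculation. Fasted ≥6 h, isoflurane anaesthesia, 18.5 MBq i.v. via tail vein. 1-h dynamic PET (1-min frames to 25 min, then 5-min), then CT. Manual tumor and leg-muscle ROIs; SUV decay- and syringe-corrected.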

[5] = In vitro stability in formulation; assay type: physicochemical; conditions: 37 °C; analytical HPLC; no degradation products found
Method in brief: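 Radiolabelled test compound held in its formulation at 37 °C for 30, 70, 120 and 180 min after radiosynthesis. Formulation was HPLC eluate (ethanol/10 mM ammonium acetate), diluted with PBS for the biphenyl analogue. At each point 7 MBq was run on analytical C18 HPLC with radio and UV (205 nm) detection at 1.0 mL/min. Runs were isocratic, ethanol/10 mM ammonium acetate 10:90 or 30:70.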

[6] = Biodistribution study in PC-3 inoculated mice; assay type: in vivo
Method in brief: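 PC-3 flank xenografts in male Swiss nu/nu mice, prepared as for imaging. Seven weeks post-inoculation, 5.0 MBq radiotracer given i.v. via lateral tail vein. Mice killed by cervical dislocation at 20 and 60 min p.i. (n=3 each). Blood drawn by cardiac puncture; organs dissected, rinsed with water, weighed and counted. Results as %ID/g ± SD.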

[7] = reported for glutamine; cited from earlier work
[8] = Swiss nu/nu male mice, PC-3, i.v., 20 min, n=3
[9] = Swiss nu/nu male mice, PC-3, i.v., 60 min, n=3

For `N[C@@H](CCC(=O)Nc1ccc(-c2ccc(F)cc2)cc1)C(=O)O` [FBPG, N5-(4’-fluoro-[1,1’-biphenyl]-4-yl)glutamine], the “relative uptake of [3H]glutamine in presence of inhibitor compared to basal uptake, Wild-type HEK-293” value [1] was 95 ± 6%, the “relative uptake of [3H]glutamine in presence of inhibitor compared to basal uptake, ASCT-2 KO HEK-293” value [2] was 58 ± 9% and the Ki (ASCT-2 transporter [3]) was 604 µM. The “affinity towards the ASCT-2 transporter (in words)” value (ASCT-2 transporter [3]) was “low affinity”, the “relative uptake of [3H]-L-glutamine in presence of inhibitor compared to basal uptake” value (ASCT-2) was 92 ± 1% and the Ki (ASCT-2 transporter [4]) was 1420 µM. The “affinity towards the ASCT-2 transporter (in words)” value (ASCT-2 transporter [4]) was “low affinity”.

With `N[C@@H](CCC(=O)Nc1ccc(F)cc1)C(=O)O` [FPG, N5-(4-fluorophenyl)glutamine] the “relative uptake of [3H]glutamine in presence of inhibitor compared to basal uptake, Wild-type HEK-293” value [1] was 96 ± 7%, the “relative uptake of [3H]glutamine in presence of inhibitor compared to basal uptake, ASCT-2 KO HEK-293” value [2] was 60 ± 7% and the Ki (ASCT-2 transporter [3]) was 234 µM. For the same compound, the “affinity towards the ASCT-2 transporter (in words)” value (ASCT-2 transporter [3]) was “moderate affinity”, the “relative uptake of [3H]-L-glutamine in presence of inhibitor compared to basal uptake” value (ASCT-2) was 94 ± 9% and the Ki (ASCT-2 transporter [4]) was 850 µM. The “affinity towards the ASCT-2 transporter (in words)” value (ASCT-2 transporter [4]) was “low affinity”.

In the case of `N[C@@H](CCC(=O)Nc1ccc(-c2ccc([18F])cc2)cc1)C(=O)O` [[^18F]FBPG, [^18F]fluorobiphenylglutamine], the “logD7.4 (octanol/PBS ratio at pH 7.4)” value (LogD7.4 determination) is reported as 1.11 ± 0.01 and 1.11, the “T/Mmean (mean tumor-to-muscle ratio)” value (PC-3 xenograft; PC-3 xenograft mice, 18.5 MBq i.v., leg muscle as reference) is reported as 1.20 ± 0.15 and the “SUVmean (mean standardized uptake value)” value (PC-3 xenograft; PC-3 xenograft mice, 18.5 MBq i.v., tumor ROI) is reported as 0.17 ± 0.04. The “tumor uptake on PET (in words)” value (PC-3 xenograft; mice bearing PC-3 xenografts) was “very low uptake”, the stability in formulation [5] was “at least 3 hours” and the “bone uptake as indication of defluorination (in words)” value ([6]; PC-3 inoculated mice) was “No enhanced uptake in the bone”. For the same compound, the “Bladder uptake %ID/g 20 min post-injection” value [6, 8] was 1.33 ± 0.77 %ID/g, the “Blood uptake %ID/g 20 min post-injection” value [6, 8] was 5.49 ± 0.74 %ID/g and the “Bone uptake %ID/g 20 min post-injection” value [6, 8] was 0.95 ± 0.20 %ID/g. The “Brain uptake %ID/g 20 min post-injection” value [6, 8] was 0.67 ± 0.13 %ID/g, the “Fat uptake %ID/g 20 min post-injection” value [6, 8] was 0.92 ± 0.26 %ID/g and the “Heart uptake %ID/g 20 min post-injection” value [6, 8] was 2.03 ± 0.47 %ID/g. For the same compound, the “Kidney uptake %ID/g 20 min post-injection” value [6, 8] was 11.52 ± 3.91 %ID/g, the “Large intestine uptake %ID/g 20 min post-injection” value [6, 8] was 0.39 ± 0.14 %ID/g and the “Liver uptake %ID/g 20 min post-injection” value [6, 8] was 7.43 ± 1.80 %ID/g. The “Lung uptake %ID/g 20 min post-injection” value [6, 8] was 5.03 ± 1.14 %ID/g, the “Muscle uptake %ID/g 20 min post-injection” value [6, 8] was 0.45 ± 0.09 %ID/g and the “Prostate uptake %ID/g 20 min post-injection” value [6, 8] was 2.13 ± 1.90 %ID/g. The “Skin uptake %ID/g 20 min post-injection” value [6, 8] was 0.79 ± 0.10 %ID/g, the “Small intestine uptake %ID/g 20 min post-injection” value [6, 8] was 5.77 ± 5.82 %ID/g and the “Spleen uptake %ID/g 20 min post-injection” value [6, 8] was 3.11 ± 0.28 %ID/g. The “Stomach uptake %ID/g 20 min post-injection” value [6, 8] was 2.89 ± 1.72 %ID/g, the “Tumor uptake %ID/g 20 min post-injection” value [6, 8] was 0.46 ± 0.09 %ID/g and the “Bladder uptake %ID/g 60 min post-injection” value [6, 9] was 2.54 ± 1.47 %ID/g. The “Blood uptake %ID/g 60 min post-injection” value [6, 9] was 4.24 ± 0.85 %ID/g, the “Bone uptake %ID/g 60 min post-injection” value [6, 9] was 0.67 ± 0.14 %ID/g and the “Brain uptake %ID/g 60 min post-injection” value [6, 9] was 0.38 ± 0.03 %ID/g. The “Fat uptake %ID/g 60 min post-injection” value [6, 9] was 1.21 ± 1.05 %ID/g, the “Heart uptake %ID/g 60 min post-injection” value [6, 9] was 1.50 ± 0.52 %ID/g and the “Kidney uptake %ID/g 60 min post-injection” value [6, 9] was 14.46 ± 1.71 %ID/g. For the same compound, the “Large intestine uptake %ID/g 60 min post-injection” value [6, 9] was 0.53 ± 0.07 %ID/g, the “Liver uptake %ID/g 60 min post-injection” value [6, 9] was 4.44 ± 0.83 %ID/g and the “Lung uptake %ID/g 60 min post-injection” value [6, 9] was 3.75 ± 0.43 %ID/g. The “Muscle uptake %ID/g 60 min post-injection” value [6, 9] was 0.48 ± 0.28 %ID/g, the “Prostate uptake %ID/g 60 min post-injection” value [6, 9] was 2.60 ± 1.12 %ID/g and the “Skin uptake %ID/g 60 min post-injection” value [6, 9] was 0.57 ± 0.10 %ID/g. For the same compound, the “Small intestine uptake %ID/g 60 min post-injection” value [6, 9] was 19.10 ± 4.83 %ID/g, the “Spleen uptake %ID/g 60 min post-injection” value [6, 9] was 2.07 ± 0.26 %ID/g and the “Stomach uptake %ID/g 60 min post-injection” value [6, 9] was 0.85 ± 0.01 %ID/g. The “Tumor uptake %ID/g 60 min post-injection” value [6, 9] was 0.42 ± 0.09 %ID/g.

For `NC(=O)CC[C@H](N)C(=O)O` [glutamine], the logD7.4 [7] is given as −3.64.
